# This is a sample that favours compounds with a hit; in the whole collection about 2.2% have one here.
# Myeloid diff 2 – induction of myeloid progenitor differentiation, primary screen, cell-based, flow cytometry, MLPCN library; ER-HoxA9 myeloid progenitors, lysozyme-GFP differentiation; calls only at 10 µM; 360,000 tested, 1% active;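 active means normalized GFP-positive differentiation at or above the plate's own cutoff, the solvent-only control mean plus 3 SD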;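 further: cells exposed to compound for four days before flow analysis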
# CSN deneddyl inh – inhibitors of CSN-mediated cullin deneddylation, primary screen, biochemical, fluorescence polarization, uHTS; inhibition, % at 12.5 µM; AID 651999, 2013; COP9 signalosome complex subunit 5 (Homo sapiens), Q92905; Purified CSN, SCF-Nedd8-OG deneddylation; 360,000 tested, 0.38% active;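 active means pattern-corrected inhibition above about 35%, with an unprinted fluorescence ratio check between 0.5 and 1.5, limit read from the data, passing the limit was not always enough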;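 further: 0% = enzyme with substrate and 100% = substrate without enzyme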
#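 Schedule: reaction 90 min, room temperature / Assay system: HEK293T-derived human Csn5 enzyme / Input: Csn5 at 0.24 nM final / Measure: inhibition of Csn5 cleavage, % / Control set: substrate-only high control, full reaction low control / Technique: fluorescence polarization of the substrate / Buffer or medium: Tris/NaCl/DTT buffer, pH 7.5 / Reagent: SCFSkp2-Nedd8OG substrate at 10 nM final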
# HNF4A DNA FP – change in binding of human HNF4A to DNA, primary screen, biochemical, fluorescence polarization, FITC-DNA; activity change, % at 10 µM; AID 1224865, 2016; 360,000 tested, 0.3% active; 1 h; in the data active means activity change above about 30%, passing the limit was not always enough
# Target sequence (P41235 whole entry, looked up): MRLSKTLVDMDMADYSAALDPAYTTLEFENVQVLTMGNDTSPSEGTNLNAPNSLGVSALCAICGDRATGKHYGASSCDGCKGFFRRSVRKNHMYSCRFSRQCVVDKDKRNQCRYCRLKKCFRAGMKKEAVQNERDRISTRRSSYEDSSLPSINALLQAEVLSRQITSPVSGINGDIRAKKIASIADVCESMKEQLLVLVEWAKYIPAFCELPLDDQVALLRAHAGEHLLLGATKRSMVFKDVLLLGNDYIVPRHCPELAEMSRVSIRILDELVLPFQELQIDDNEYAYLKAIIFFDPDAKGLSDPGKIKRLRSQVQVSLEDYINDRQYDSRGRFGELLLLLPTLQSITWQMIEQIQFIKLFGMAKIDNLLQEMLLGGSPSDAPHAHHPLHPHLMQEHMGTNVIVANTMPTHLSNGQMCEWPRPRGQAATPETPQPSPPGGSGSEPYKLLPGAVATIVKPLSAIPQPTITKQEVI
# Exocytosis inh – LAMP-1 surface exposure blockers, TALL-104 cells – cell-based, flow cytometry, MLPCN library, primary screen. TALL-104 LAMP-1 surface exposure; cells stimulated with thapsigargin and PMA. inhibition, % at 10 µM. 360,000 tested, 0.66% active;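 active means inhibition above about 55%, limit read from the data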
# HNF4A confirm – change in HNF4A binding to DNA, retest, confirmation, biochemical, fluorescence polarization, FITC-DNA. shares compounds with HNF4A DNA FP. AID 1224897, 2016. activity change, % at 12.5 µM. 1 h. 210 tested, 99% active; call rule not given here
# * = called active by the depositor; i = inactive; ? = inconclusive; . = no result shown; + = active, no number.
SMILES,Myeloid diff 2,CSN deneddyl inh,HNF4A DNA FP,Exocytosis inh,HNF4A confirm
O=C(COC(=O)c1ccc2[nH]c3c(c2c1)CCCC3)Nc1ccccc1Cl,i,-1.4,1.9,-4.5,.
Cc1ccc(Nc2nc(Cl)c(C=O)s2)cc1Cl,+,25.1,44.3*,0.5,43.7*
N#CC1=C(N)N(c2ccc(F)cc2)C2=C(C1c1ccc(O)cc1)S(=O)(=O)CC2 (centres undefined),+,43.2*,54.7*,3.3,51.6*
C#CCOCCOCCOCCNc1nc(N2CCN(C(=O)CCCCCCCCCCNC(=O)[C@H](CCCCN)n3cc(CCO)nn3)CC2)nc(N2CCN(C(=O)CCCCCCCCCCNC(=O)[C@H](CCCCN)n3cc(CCCC(=O)O)nn3)CC2)n1,i,6.3,48.2*,-1.2,66.3*
O=C(O)c1ccc(N2C(=O)/C(=C/C=C/c3ccccc3)SC2=S)cc1,i,18.8,1.6,8.1,.
Cc1ccccc1OCC(=O)Nc1ccc(N2CCOCC2)cc1N1CCOCC1,i,-1.1,3.1,-4.3,.
O=C(c1ccccc1)c1coc2ccc(O)c(CN3CCOCC3)c12,i,-3.2,-0.8,-3.8,.
O=C(COC(=O)c1cc[n+]([O-])cc1)Nc1c(Cl)cccc1C(F)(F)F,i,1.9,-2.5,-1.5,.
CCN(CC)C1CC(=O)N(c2cccc(Cl)c2)C1=O (centres undefined),i,4.0,7.2,29.1,.
COc1ccc(-c2nc(SC(C)C(=O)NC3CC3)n[nH]2)cc1 (centres undefined),i,0.6,0.1,1.1,.
C#CCOCCOCCOCCNc1nc(N2CCN(C(=O)[C@H](CCCCN)n3cc(CN)nn3)CC2)nc(N2CCN(C(=O)[C@H](CCC(=O)O)n3cc([C@@H](N)CCCCN)nn3)CC2)n1,i,99.9*,92.2*,15.6,123.3*
CCCCNc1c(-c2cccc(OC)c2)nc2nc(C)cc(C)n12,i,0.2,2.1,-2.7,.
COc1ccc2c(-c3ccccc3)cc(SCC(N)=O)nc2c1,+,22.7,42.9*,2.3,48.5*
COc1ccc(NC(=O)CN(C)S(=O)(=O)c2ccc(C)cc2)c([N+](=O)[O-])c1,i,11.2,58.8*,0.8,58.6*
COc1ccccc1Nc1nc(Cl)c(C=O)s1,+,37.5*,49.5*,1.0,88.8*
O=C(CSc1ncnc2scc(-c3ccccc3)c12)N1CCN(Cc2ccc3c(c2)OCO3)CC1,i,13.1,45.7*,-2.9,36.7*
CCCCn1c(/N=C/c2ccc(N(C)C)cc2)nc2ccccc21,i,17.5,48.7*,-1.6,81.0*
CN(CCCCCCCCCCN(C)C(=O)Oc1cccc([N+](C)(C)C)c1)C(=O)Oc1cccc([N+](C)(C)C)c1,i,-1.4,2.2,-1.4,.
COC(=O)c1cc(C(=O)c2cc(F)ccc2O)cn2c(=O)c3c(C)c(C)sc3nc12,i,7.6,68.0*,-2.0,65.7*
CN(C(=O)c1ccncc1)C1CCCCC1,i,-0.8,-3.1,-0.9,.
COc1ccc(C2CC(c3ccccc3)=NN2S(=O)(=O)c2ccccc2)cc1 (centres undefined),i,5.8,76.7*,7.4,59.3*
CCCN(CCC)CCCNC(=O)c1cc2cc3ccc(Cl)cc3nc2o1,i,2.6,-5.4,36.3,.
CCN(CC(=O)NCCCn1ccnc1)S(=O)(=O)c1ccc(C)cc1,i,3.7,1.1,-13.0,.
CCOC(=O)N1CCN(S(=O)(=O)N2CCCC(C(=O)NCCCN3CCCCC3)C2)CC1 (centres undefined),i,5.0,3.1,-2.1,.
COc1ccc(C(=O)NC(C)c2nnc(SCC(=O)NC3CCCC3)n2C)cc1 (centres undefined),i,-0.3,-0.4,-5.5,.
SMILES,Myeloid diff 2,CSN deneddyl inh,HNF4A DNA FP,Exocytosis inh,HNF4A confirm
C#CCOCCOCCOCCNc1nc(N2CCN(C(=O)C([C@@H](C)O)n3cc([C@@H](N)CCCCN)nn3)CC2)nc(N2CCN(C(=O)[C@H](CCCCN)n3cc([C@@H](N)[C@H](C)CC)nn3)CC2)n1 (some centres undefined),i,84.7*,76.0*,-4.2,94.3*
CSc1nnc(C)c(/C=C/Nc2ccc(C)cc2)n1,i,27.6,53.4*,-1.9,87.8*
CCCCN(C(=O)c1cc(-c2ccco2)nc2ccccc12)c1c(N)n(CCC)c(=O)[nH]c1=O,i,30.9,-18.8,4.4,.
COc1cc(/C=C2/SC(=S)N(C)C2=O)ccc1OC(=O)c1ccco1,i,25.0,48.7*,0.4,37.1*
CC(C)Oc1ccc(CN2CCCC(CO)(Cc3ccc(F)cc3)C2)cc1 (centres undefined),i,-3.5,4.6,35.1,.
CCOC(=O)c1c(C)c(C)n2c1NC(=O)C2,i,21.3,56.6*,-9.6,65.1*
COc1cc(/C=C2\C(=N)N3N=CSC3=NC2=O)cc(Br)c1OC(=O)c1ccco1,i,13.4,39.3*,0.6,79.1*
CCOC(=O)c1c(-c2ccc(C)cc2)csc1NC(=O)/C(C#N)=C/c1ccc(O)c(OC)c1,+,42.2*,55.2*,-1.2,62.5*
O=C(c1cccc(Cl)c1)N1CCCC(C(=O)N2CCN(c3ccccc3)CC2)C1 (centres undefined),i,1.6,-0.5,0.1,.
Cn1c(=O)c(=O)n(C)c2cc(S(=O)(=O)N3CCc4ccccc43)ccc21,i,12.2,42.7*,-3.6,46.6*
CC1Sc2ccc(S(=O)(=O)CCC(=O)NC3CCCCC3C)cc2NC1=O (centres undefined),?,6.1,-2.3,-1.8,.
COc1ccc(OCCNc2cc(Cl)ccc2[N+](=O)[O-])cc1,i,46.6*,51.2*,0.6,67.0*
CCS(=O)(=O)C1=NSC2=NC(=O)/C(=C\c3ccc(OC(=O)c4ccco4)c(OC)c3)C(=N)N21,i,30.9,43.8*,-11.9,58.8*
Cc1c(-c2ccc(/C=N/NC(=O)C(=O)Nc3ccccc3F)o2)cccc1[N+](=O)[O-],i,15.2,78.6*,-4.9,35.1*
CCOC(=O)c1ccc(-c2c(-c3ccccc3OC)sc3cc4c(cc23)OCO4)cc1F,i,-1.2,2.3,-3.9,.
Cc1cccc(NC(=O)CNC(=O)c2ccc(-n3cncn3)c([N+](=O)[O-])c2)c1C,i,-1.1,-2.3,-5.1,.
COc1ccc2[nH]cc(C=O)c2c1,i,0.0,-1.1,0.6,.
Cc1ccc(Cl)cc1NC(=O)Nn1cnnc1,i,-1.9,2.1,0.3,.
